Assay [1] concerns the target T1, cGMP-inhibited 3',5'-cyclic phosphodiesterase 3A (Homo sapiens, UniProt Q14432). Description: Inhibition of human recombinant PDE3A assessed as cGMP hydrolysis at 50 uM after 60 mins by fluorescence polarization assay using tetramethylrhodamine-tagged cGMP as substrate. The essentials:
(§1)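 Single-point screen at 50 μM in triplicate. Recombinant PDE3A in 10 mM Tris-HCl pH 7.2, 10 mM MgCl2, 0.05% NaN3, 0.1% phosphate-free BSA. Substrate 50 nM FI-cAMP and/or TAMRA-cGMP, hydrolysis read simultaneously by IMAP fluorescence polarization after 60 min at room temperature and termination with binding solution.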

For assay [2], the system named is HT-29. Description: Growth inhibition of human HT-29 cells at 50 uM after 72 hrs by luminescent assay. Format: functional. The conditions noted are these: HT-29, 72 h, read-out: GI. The essentials:
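HT-29 cells in RPMI 1640 with 5% FBS at 37 °C, 5% CO2, >95% viability required. Plated at 5000 cells/well and left 18–24 h, then given 50 μM compound in triplicate. Viability measured 72 h later by CellTiter-Glo luminescence.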

In assay [3] the target is T1, cGMP-inhibited 3',5'-cyclic phosphodiesterase 3A. Briefly: Inhibition of human recombinant PDE3A assessed as cAMP hydrolysis at 50 uM after 60 mins by fluorescence polarization assay using fluorescein-tagged cAMP as substrate. The method in brief: as §1
The test system of assay [4] is HT-29. Briefly: Growth inhibition of human HT-29 cells after 72 hrs by luminescent assay. The class given is functional, cell-based. The conditions noted are these: HT-29, 72 h. The essentials:
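HT-29 cells (ATCC) in RPMI 1640 + 5% FBS, 37 °C, 5% CO2; only cultures >95% viable (Trypan blue) used. Seeded 5000 cells/well, 18–24 h before treatment. Live cells read by CellTiter-Glo luminescence (ATP content) 72 h post-treatment.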

Assay [5] addresses T1, cGMP-inhibited 3',5'-cyclic phosphodiesterase 3A. Description: Inhibition of human recombinant PDE3A assessed as cGMP hydrolysis after 60 mins by fluorescence polarization assay using tetramethylrhodamine-tagged cGMP as substrate.

A value given as a limit tells only on which side of the number the result lay.

T1 sequence (Q14432 whole entry): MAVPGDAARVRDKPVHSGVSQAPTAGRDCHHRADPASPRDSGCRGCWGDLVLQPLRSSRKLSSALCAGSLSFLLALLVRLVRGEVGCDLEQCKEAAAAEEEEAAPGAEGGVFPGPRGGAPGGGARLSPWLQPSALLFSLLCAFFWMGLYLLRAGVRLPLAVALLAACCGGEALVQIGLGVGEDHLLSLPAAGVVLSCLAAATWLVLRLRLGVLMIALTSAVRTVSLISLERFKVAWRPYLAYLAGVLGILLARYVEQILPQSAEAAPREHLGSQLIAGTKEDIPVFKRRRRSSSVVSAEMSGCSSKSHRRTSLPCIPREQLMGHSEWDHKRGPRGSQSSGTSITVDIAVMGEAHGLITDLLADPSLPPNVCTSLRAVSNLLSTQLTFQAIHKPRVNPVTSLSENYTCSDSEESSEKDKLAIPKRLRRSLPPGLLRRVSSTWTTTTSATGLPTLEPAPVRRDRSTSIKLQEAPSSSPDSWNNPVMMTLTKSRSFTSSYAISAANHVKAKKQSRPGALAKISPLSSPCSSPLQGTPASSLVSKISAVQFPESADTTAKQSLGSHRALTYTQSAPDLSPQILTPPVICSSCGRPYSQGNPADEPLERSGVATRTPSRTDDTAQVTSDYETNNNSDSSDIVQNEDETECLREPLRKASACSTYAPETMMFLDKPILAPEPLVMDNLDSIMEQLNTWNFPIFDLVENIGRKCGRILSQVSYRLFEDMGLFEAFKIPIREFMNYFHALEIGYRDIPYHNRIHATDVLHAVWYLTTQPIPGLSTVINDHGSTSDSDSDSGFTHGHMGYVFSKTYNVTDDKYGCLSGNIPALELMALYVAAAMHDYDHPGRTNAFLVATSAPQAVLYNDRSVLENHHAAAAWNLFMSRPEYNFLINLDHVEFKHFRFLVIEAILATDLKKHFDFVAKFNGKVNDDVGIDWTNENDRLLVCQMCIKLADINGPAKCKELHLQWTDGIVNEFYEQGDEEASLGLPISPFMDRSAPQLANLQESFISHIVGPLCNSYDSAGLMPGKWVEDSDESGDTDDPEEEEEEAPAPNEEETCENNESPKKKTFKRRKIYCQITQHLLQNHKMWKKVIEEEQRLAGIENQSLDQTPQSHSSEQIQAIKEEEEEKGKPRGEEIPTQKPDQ

With `N#Cc1c(-c2ccsc2)cc(-c2ccc(Br)cc2)[nH]c1=N`, the inhibition is 42% in assay [1] and 1.5% in assay [3]. In addition, the inhibition of growth at 50 µM in assay [2] was -5%.
The matching figures for `CCOc1ccccc1-c1cc(-c2ccc3c(c2)OCO3)[nH]c(=O)c1C#N`: 14.4%, 7.65% and 8.28%.
On to `N#Cc1c(-c2cccs2)cc(-c2ccc(Br)cc2)[nH]c1=N`, for which, in assay [2], the inhibition of growth at 50 µM stood at 98.7%. This compound showed an IC50 in assay [4] of 35 µM. Moreover, the inhibition in assay [3] is 3.57%.
In the case of `CCOc1ccccc1-c1cc(-c2ccc3c(c2)OCO3)[nH]c(=N)c1C#N`, the inhibition stood at 26.2% in assay [1] and 19% in assay [3]. Besides, the inhibition of growth at 50 µM in assay [2] was determined as 91.2%. The compound further returned an IC50 in assay [4] of 3 µM.
The matching figures for `Cc1[nH]c(=O)c(C#N)cc1-c1ccncc1` [MILRINONE]: 35%, 77%, 0% and > 50 µM.
In the case of `N#Cc1c(-c2ccsc2)cc(-c2ccc3c(c2)OCO3)[nH]c1=N`, the inhibition in assay [1] is 3%; in assay [3], 18%. Further, the inhibition of growth at 50 µM in assay [2] came to 45%.
The matching figures for `N#Cc1c(-c2ccsc2)cc(-c2ccc(Br)cc2)[nH]c1=O`: -5%, 2% and -25%.
The matching figures for `N#Cc1c(-c2cccs2)cc(-c2ccc3c(c2)OCO3)[nH]c1=N`: 10%, 5% and -20%.
`CCOc1ccc(-c2cc(-c3ccc4c(c3)OCO4)[nH]c(=N)c2C#N)cc1`: the inhibition is -8.99% in assay [1] and 45.9% in assay [3]. Also, the inhibition of growth at 50 µM in assay [2] came to 87.7%. Moreover, the IC50 in assay [4] is 12 µM.
Take `N#Cc1c(-c2cccs2)cc(-c2ccc3c(c2)OCO3)[nH]c1=O`: the inhibition in assay [1] worked out at 49.6%; in assay [3] it was 32.3%. For the same compound, the inhibition of growth at 50 µM in assay [2] was found to be 6.14%.
For the compound `CCOc1ccccc1-c1cc(-c2ccc(Br)cc2)nc(N)c1C#N`, the concentration for half-maximal inhibition (IC50) in assay [5] worked out at 27 µM.
Take `CCOc1ccccc1-c1cc(-c2ccc(Br)cc2)[nH]c(=O)c1C#N`: the values for the inhibition in assay [1] and in assay [3] were 35.2% and 13.1%, respectively. In assay [2], the inhibition of growth at 50 µM is 2.81%.
The matching figures for `N#Cc1c(-c2ccsc2)cc(-c2ccc3c(c2)OCO3)[nH]c1=O`: 20%, 8% and -25%.
The matching figures for `N#Cc1c(-c2cccs2)cc(-c2ccc(Br)cc2)[nH]c1=O`: 4%, 3% and -20%.
The matching figures for `COc1ccccc1-c1cc(-c2ccc(Br)cc2)[nH]c(=O)c1C#N`: 15.1%, 6.12% and 13.6%.
For `COc1ccccc1-c1cc(-c2ccc(Br)cc2)[nH]c(=N)c1C#N`, the inhibition of growth at 50 µM in assay [2] stood at 75%. In assay [4], this compound returned an IC50 of 50 µM. Further, the inhibition in assay [3] was determined as 16.3%.
With `CCOc1ccc(-c2cc(-c3ccc(Br)cc3)[nH]c(=O)c2C#N)cc1`, the results for the inhibition in assay [1] and in assay [3] were 10.8% and 4.76%, respectively. For the same compound, the inhibition of growth at 50 µM in assay [2] is 10.7%.
The matching figures for `COc1ccccc1-c1cc(-c2ccc3c(c2)OCO3)[nH]c(=O)c1C#N`: 30%, 30% and 0%.
Regarding `COc1ccccc1-c1cc(-c2ccc3c(c2)OCO3)[nH]c(=N)c1C#N`, the inhibition in assay [1] was found to be 35%; in assay [3] it was 45%. Moreover, the inhibition of growth at 50 µM in assay [2] was 95%. The same compound displayed an IC50 in assay [4] of 4.17 µM.
The matching figures for `CCOc1ccc(-c2cc(-c3ccc(Br)cc3)[nH]c(=N)c2C#N)cc1`: 50%, 30%, 75% and 14.2 µM.
The matching figures for `CCOc1ccccc1-c1cc(-c2ccc(Br)cc2)[nH]c(=N)c1C#N`: 126%, 37.9%, 99.8% and 13 µM.
In the case of `CCOc1ccc(-c2cc(-c3ccc4c(c3)OCO4)[nH]c(=O)c2C#N)cc1`, the results for the inhibition in assay [1] and in assay [3] were 22.3% and 10.5%, respectively. In addition, the inhibition of growth at 50 µM in assay [2] amounted to 3.84%.

Source of the values: ChEMBL document CHEMBL1155296, “Design, synthesis and biological evaluation of novel pyridine derivatives as anticancer agents and phosphodiesterase 3 inhibitors” (Bioorg Med Chem, 2009).
